Laboratory results published in ChEMBL document CHEMBL5724801, “EUbOPEN Chemogenomics Library - Multiplex” (2024).
Several values for one entry are separate records, joined by “and”; a condition that tells them apart may be missing. Identical values can stand only once.

Tested on: HEK-293T
Experiment: Multiplex assay against HEK293T
Assay type: toxicity, cell-based
Conditions: human
In short: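 Live cells carried four stains from seeding: Hoechst33342, BioTracker Green Microtubule Cytoskeleton Dye, MitoTracker Red and Annexin V Alexa Fluor 680. They were imaged on a CQ1 microscope at 37°C and 5% CO2 after compound addition. Using CellPathfinder machine-learning gating, cells were split into Hoechst high-intensity objects or normal cells, normal cells into healthy, pyknosed or fragmented nuclei, and pyknosed cells into mitotic or apoptotic; tubulin, mitochondrial-mass and membrane-permeability phenotypes are per cents of healthy-nucleus cells.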

[1] = 12 h, 1 µM, compound concentration 1 uM
[2] = 12 h, 10 µM, compound concentration 10 uM
[3] = 24 h, 1 µM, compound concentration 1 uM
[4] = 24 h, 10 µM, compound concentration 10 uM
[5] = 48 h, 1 µM, compound concentration 1 uM
[6] = 48 h, 10 µM, compound concentration 10 uM

SMILES: O=C1CSC(=O)N1C(CCc1ccncc1)COc1ccc(-c2cccc([N+](=O)[O-])c2)cc1 (stereo not given)
- Population Apoptotic (%) [1]: 18.32% and 7.02%
- Population Fragmented Nuclei (%) [1]: 3.08% and 7.35%
- Population Hoechst High Intensity Objects (%) [1]: 0.76% and 0%
- Population Membrane Permeable-Phenotype (%) [1]: 2.48% and 0%
- Population Mitochondria Different-Phenotype (%) [1]: 25.62% and 16.67%
- Population Mitotic Cells (%) [1]: 81.68% and 92.98%
- Population Normal (%) [1]: 99.24% and 100%
- Population Pyknosed Nuclei (%) [1]: 50.38% and 83.82%
- Total Cell Count [1]: 262 and 136
- Population Apoptotic (%) [2]: 45.8% and 41.28%
- Population Fragmented Nuclei (%) [2]: 3.51% and 3.1%
- Population Healthy Nuclei (%) [2]: 19.88% and 12.4%
- Population Hoechst High Intensity Objects (%) [2]: 0.58% and 0%
- Population Membrane Permeable-Phenotype (%) [2]: 0%
- Population Mitochondria Different-Phenotype (%) [2]: 32.35% and 18.75%
- Population Mitotic Cells (%) [2]: 54.2% and 58.72%
- Population Normal (%) [2]: 99.42% and 100%
- Population Pyknosed Nuclei (%) [2]: 76.61% and 84.5%
- Population Tubulin-Different-Phenotype (%) [2]: 70.59% and 62.5%
- Total Cell Count [2]: 172 and 129
- Population Apoptotic (%) [3]: 27.34% and 23.23%
- Population Fragmented Nuclei (%) [3]: 4.44% and 4.69%
- Population Hoechst High Intensity Objects (%) [3]: 0.52% and 0%
- Population Membrane Permeable-Phenotype (%) [3]: 0.42% and 0%
- Population Mitochondria Different-Phenotype (%) [3]: 35.71% and 17.39%
- Population Mitotic Cells (%) [3]: 72.66% and 76.77%
- Population Normal (%) [3]: 99.48% and 100%
- Population Pyknosed Nuclei (%) [3]: 33.42% and 77.34%
- Population Apoptotic (%) [4]: 78.62% and 78.15%
- Population Fragmented Nuclei (%) [4]: 2.66% and 5.11%
- Population Healthy Nuclei (%) [4]: 20.21% and 8.03%
- Population Hoechst High Intensity Objects (%) [4]: 1.05% and 0.72%
- Population Membrane Permeable-Phenotype (%) [4]: 0%
- Population Mitochondria Different-Phenotype (%) [4]: 81.58% and 63.64%
- Population Mitotic Cells (%) [4]: 21.38% and 21.85%
- Population Normal (%) [4]: 98.95% and 99.28%
- Population Pyknosed Nuclei (%) [4]: 77.13% and 86.86%
- Population Tubulin-Different-Phenotype (%) [4]: 100% and 45.45%
- Total Cell Count [4]: 190 and 138
- Population Apoptotic (%) [5]: 14.91% and 17.91%
- Population Fragmented Nuclei (%) [5]: 2.27% and 5.07%
- Population Healthy Nuclei (%) [5]: 82.51% and 46.38%
- Population Hoechst High Intensity Objects (%) [5]: 0%
- Population Membrane Permeable-Phenotype (%) [5]: 2.59% and 1.56%
- Population Mitochondria Different-Phenotype (%) [5]: 37.38% and 28.12%
- Population Mitotic Cells (%) [5]: 85.09% and 82.09%
- Population Normal (%) [5]: 100%
- Population Apoptotic (%) [6]: 71.68% and 69.07%
- Population Fragmented Nuclei (%) [6]: 2.88% and 7.56%
- Population Hoechst High Intensity Objects (%) [6]: 1.89% and 0%
- Population Membrane Permeable-Phenotype (%) [6]: 3.37% and 0%
- Population Mitochondria Different-Phenotype (%) [6]: 95.51% and 84.62%
- Population Mitotic Cells (%) [6]: 28.32% and 30.93%
- Population Normal (%) [6]: 98.11% and 100%
- Population Pyknosed Nuclei (%) [6]: 54.33% and 81.51%
- Population Tubulin-Different-Phenotype (%) [6]: 84.27% and 69.23%
- Total Cell Count [6]: 212 and 119

SMILES: CC(=O)Nc1cccc2c1c(Sc1ccc(Cl)cc1)c(C)n2CC(=O)O [AZD1981]
- Population Apoptotic (%) [1]: 37% and 60%
- Population Fragmented Nuclei (%) [1]: 6% and 5%
- Population Healthy Nuclei (%) [1]: 81% and 80%
- Population Hoechst High Intensity Objects (%) [1]: 6% and 8%
- Population Membrane Permeable-Phenotype (%) [1]: 0%
- Population Mitochondria Different-Phenotype (%) [1]: 46% and 57%
- Population Mitotic Cells (%) [1]: 62% and 40%
- Population Normal (%) [1]: 93% and 91%
- Population Pyknosed Nuclei (%) [1]: 11% and 13%
- Population Tubulin-Different-Phenotype (%) [1]: 28% and 18%
- Total Cell Count [1]: 405 and 314
- Population Apoptotic (%) [2]: 38% and 60%
- Population Fragmented Nuclei (%) [2]: 8% and 6%
- Population Healthy Nuclei (%) [2]: 78% and 77%
- Population Hoechst High Intensity Objects (%) [2]: 7% and 15%
- Population Membrane Permeable-Phenotype (%) [2]: 0%
- Population Mitochondria Different-Phenotype (%) [2]: 44% and 60%
- Population Mitotic Cells (%) [2]: 61% and 39%
- Population Normal (%) [2]: 92% and 84%
- Population Pyknosed Nuclei (%) [2]: 12% and 15%
- Population Tubulin-Different-Phenotype (%) [2]: 29% and 26%
- Total Cell Count [2]: 403 and 318
- Population Apoptotic (%) [3]: 20% and 54%
- Population Fragmented Nuclei (%) [3]: 9% and 7%
- Population Healthy Nuclei (%) [3]: 80%
- Population Hoechst High Intensity Objects (%) [3]: 2% and 9%
- Population Membrane Permeable-Phenotype (%) [3]: 0%
- Population Mitochondria Different-Phenotype (%) [3]: 33% and 42%
- Population Mitotic Cells (%) [3]: 79% and 45%
- Population Normal (%) [3]: 97% and 90%
- Population Pyknosed Nuclei (%) [3]: 9% and 11%
- Population Tubulin-Different-Phenotype (%) [3]: 23% and 16%
- Total Cell Count [3]: 568 and 398
- Population Apoptotic (%) [4]: 40% and 59%
- Population Fragmented Nuclei (%) [4]: 7% and 8%
- Population Healthy Nuclei (%) [4]: 79% and 81%
- Population Hoechst High Intensity Objects (%) [4]: 4% and 12%
- Population Membrane Permeable-Phenotype (%) [4]: 0%
- Population Mitochondria Different-Phenotype (%) [4]: 28% and 45%
- Population Mitotic Cells (%) [4]: 59% and 40%
- Population Normal (%) [4]: 95% and 87%
- Population Pyknosed Nuclei (%) [4]: 13% and 9%
- Population Tubulin-Different-Phenotype (%) [4]: 25% and 19%
- Total Cell Count [4]: 526 and 387
- Population Apoptotic (%) [5]: 21% and 38%
- Population Fragmented Nuclei (%) [5]: 15% and 13%
- Population Healthy Nuclei (%) [5]: 78% and 79%
- Population Hoechst High Intensity Objects (%) [5]: 1% and 3%
- Population Membrane Permeable-Phenotype (%) [5]: 1%
- Population Mitochondria Different-Phenotype (%) [5]: 18% and 20%
- Population Mitotic Cells (%) [5]: 78% and 61%
- Population Normal (%) [5]: 98% and 96%
- Population Pyknosed Nuclei (%) [5]: 6%
- Population Tubulin-Different-Phenotype (%) [5]: 10% and 12%
- Total Cell Count [5]: 908 and 570
- Population Apoptotic (%) [6]: 37% and 33%
- Population Fragmented Nuclei (%) [6]: 14% and 16%
- Population Healthy Nuclei (%) [6]: 78%
- Population Hoechst High Intensity Objects (%) [6]: 2% and 4%
- Population Membrane Permeable-Phenotype (%) [6]: 0%
- Population Mitochondria Different-Phenotype (%) [6]: 18% and 26%
- Population Mitotic Cells (%) [6]: 62% and 66%
- Population Normal (%) [6]: 97% and 95%
- Population Pyknosed Nuclei (%) [6]: 7% and 5%
- Population Tubulin-Different-Phenotype (%) [6]: 11%
- Total Cell Count [6]: 751 and 556

SMILES: Cc1cc(C)c(NC(=O)C2CC3CCC2C3)c(C)c1 (stereo not given)
- Population Apoptotic (%) [1]: 10.42% and 11.4%
- Population Fragmented Nuclei (%) [1]: 4.2% and 7.23%
- Population Healthy Nuclei (%) [1]: 55.46% and 24.1%
- Population Hoechst High Intensity Objects (%) [1]: 0.83% and 0%
- Population Membrane Permeable-Phenotype (%) [1]: 0.51% and 2.5%
- Population Mitochondria Different-Phenotype (%) [1]: 38.89% and 22.5%
- Population Mitotic Cells (%) [1]: 89.58% and 88.6%
- Population Normal (%) [1]: 99.17% and 100%
- Population Pyknosed Nuclei (%) [1]: 40.34% and 68.67%
- Total Cell Count [1]: 360 and 166
- Population Apoptotic (%) [2]: 15.2%
- Population Fragmented Nuclei (%) [2]: 3.72% and 4.14%
- Population Healthy Nuclei (%) [2]: 44.63% and 21.89%
- Population Hoechst High Intensity Objects (%) [2]: 0.82% and 0%
- Population Membrane Permeable-Phenotype (%) [2]: 0.93% and 2.7%
- Population Mitochondria Different-Phenotype (%) [2]: 32.41% and 16.22%
- Population Mitotic Cells (%) [2]: 84.8%
- Population Normal (%) [2]: 99.18% and 100%
- Population Pyknosed Nuclei (%) [2]: 51.65% and 73.96%
- Total Cell Count [2]: 244 and 169
- Population Apoptotic (%) [3]: 14.08% and 10%
- Population Fragmented Nuclei (%) [3]: 1.7% and 6.43%
- Population Healthy Nuclei (%) [3]: 74.19% and 29.24%
- Population Hoechst High Intensity Objects (%) [3]: 0%
- Population Membrane Permeable-Phenotype (%) [3]: 1.6% and 0%
- Population Mitotic Cells (%) [3]: 85.92% and 90%
- Population Normal (%) [3]: 100%
- Population Pyknosed Nuclei (%) [3]: 24.11% and 64.33%
- Population Tubulin-Different-Phenotype (%) [3]: 17.39% and 0%
- Population Apoptotic (%) [4]: 17.76% and 15.52%
- Population Fragmented Nuclei (%) [4]: 1.69% and 2.58%
- Population Healthy Nuclei (%) [4]: 72.53% and 37.63%
- Population Hoechst High Intensity Objects (%) [4]: 0%
- Population Membrane Permeable-Phenotype (%) [4]: 0.33% and 1.37%
- Population Mitochondria Different-Phenotype (%) [4]: 17.61% and 20.55%
- Population Mitotic Cells (%) [4]: 82.24% and 84.48%
- Population Normal (%) [4]: 100%
- Population Pyknosed Nuclei (%) [4]: 25.78% and 59.79%
- Population Tubulin-Different-Phenotype (%) [4]: 14.95% and 10.96%
- Total Cell Count [4]: 415 and 194
- Population Apoptotic (%) [5]: 8.16% and 13.89%
- Population Fragmented Nuclei (%) [5]: 2.91% and 1.03%
- Population Healthy Nuclei (%) [5]: 86.66% and 62.05%
- Population Hoechst High Intensity Objects (%) [5]: 0% and 1.52%
- Population Membrane Permeable-Phenotype (%) [5]: 4.67% and 2.48%
- Population Mitochondria Different-Phenotype (%) [5]: 12.37% and 24.79%
- Population Mitotic Cells (%) [5]: 91.84% and 86.11%
- Population Normal (%) [5]: 100% and 98.48%
- Population Apoptotic (%) [6]: 9.24% and 23.08%
- Population Fragmented Nuclei (%) [6]: 2.94% and 2.43%
- Population Healthy Nuclei (%) [6]: 84.08% and 71.26%
- Population Hoechst High Intensity Objects (%) [6]: 0%
- Population Membrane Permeable-Phenotype (%) [6]: 4.15% and 3.98%
- Population Mitochondria Different-Phenotype (%) [6]: 20.62% and 28.98%
- Population Mitotic Cells (%) [6]: 90.76% and 76.92%
- Population Normal (%) [6]: 100%
- Population Pyknosed Nuclei (%) [6]: 12.98% and 26.32%
